Laboratory results reported in ChEMBL document CHEMBL1144509, “Identification of some novel AHAS inhibitors via molecular docking and virtual screening approach” (Bioorg Med Chem, 2007).
Peptide text beside a SMILES is read from it.

Experiments:
[1] = tested on: Brassica rapa subsp. oleifera; test: Herbicidal activity against Brassica campestris L assessed as inhibition of rape root growth at 100 ug/ml; format: functional
Procedure, shortened: (§1)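 Rape seeds pre-soaked 4 h in distilled water, then set on filter paper in 6-cm dishes wetted with 2 ml test solution, usually 10 seeds per plate, duplicate plates. Germination in the dark for 72 h at 28 (±1) °C. Mean length of 10 roots measured. Percent inhibition calculated against distilled-water controls.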

[2] = tested on: Brassica rapa subsp. oleifera; test: Herbicidal activity against Brassica campestris L assessed as inhibition of rape root growth at 10 ug/ml; format: functional; procedure, shortened: as §1
[3] = Inhibition of Arabidopsis thaliana AHAS
Procedure, shortened: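 Purified recombinant plant AHAS. Colorimetric assay in 50 mM potassium phosphate pH 7.0 with 50 mM pyruvate, 1 mM thiamine diphosphate, 10 mM MgCl2 and 10 µM FAD, compounds given as emulsions, 30 min at 37 °C. Stopped with 10% H2SO4, then 60 °C for 15 min to convert acetolactate to acetoin. Acetoin developed with 0.5% creatine and 5% α-naphthol for 15 min at 60 °C, read at A525.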

SMILES | inhibition at 100 µg/mL [1] [%] | inhibition at 10 µg/mL [2] [%] | Ki [3] [µM]
O=C(O)Cc1cccc(CC(=O)O)c1 | 2.6 | 0 | 
O=C(NC(Cc1c[nH]cn1)C(=O)O)OCc1ccccc1 (stereo unspecified) | 0 | 0 | 
O=C(O)CC(NC(=O)OCc1ccccc1)C(=O)O (stereo unspecified) | 0 | 0 | 
O=C(O)c1ccc(SSc2ccc(C(=O)O)cn2)nc1 | 12.1 | 6 | 15.2
O=C(O)c1cccc(F)c1C(=O)O | 0 | 0 | 
NC(=O)CCC(NC(=O)OCc1ccccc1)C(=O)O (stereo unspecified) | 6.3 | 0 | 
NC(=O)CCC(NC(=O)OCC1c2ccccc2-c2ccccc21)C(=O)O (stereo unspecified) | 13.9 | 0 | 
CC(O)C(NC(=O)OCC1c2ccccc2-c2ccccc21)C(=O)O (stereo unspecified) | 25.7 | 0 | 
O=C(O)c1cc(-c2cc(C(=O)O)c3ccccc3n2)nc2ccccc12 | 1.4 | 0 | 
CC(NC(=O)OCC1c2ccccc2-c2ccccc21)C(=O)O (stereo unspecified) | 12.9 | 0 | 
O=C(O)C(Cc1ccc(O)cc1)NSc1ccccc1[N+](=O)[O-] (stereo unspecified) | 0 | 0 | 
O=C(O)C(Cc1c[nH]c2ccccc12)NSc1ccccc1[N+](=O)[O-] (stereo unspecified) | 74.8 | 60.5 | 90.7
N[C@@H](Cc1ccc(O)cc1)C(=O)N[C@@H](Cc1ccccc1)C(=O)O (H-Tyr-Phe-OH) | 0 | 0 | 
O=C1/C(=C2\Nc3ccc(S(=O)(=O)O)cc3C2=O)Nc2ccc(S(=O)(=O)O)cc21 [INDIGOTINDISULFONATE] | 0 | 0 | 42.1
